# A selection: hits, their analogues and other compounds. The true share with any hit is near 2.1%.
# MsrA inh = bovine MsrA enzyme inhibitors, primary screen, biochemical, absorbance, HTS. Methionine sulfoxide reductase A (Bos taurus). purified bovine MsrA, absorbance read-out. inhibition, % at 15.5 µM. 360,000 compounds, 0.75% hits. AID 651718, 2012; in the data active = inhibition above about 4.5%;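 also: 0% = vehicle wells with enzyme and 100% = reference inhibitor wells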
# PKA-R2B act = activators of PKA-R2B holoenzyme, primary screen, biochemical, fluorescence polarization, Cy5-IP20, human | PKA-R2B holoenzyme dissociation; R2B truncated from residue 108, S112A mutant; 0% DMSO only, 100% 113 µM cGMP | activation, % at 11.4 µM | 340,000 compounds, 0.079% hits;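 active = activation above a cutoff set at the mean over all compounds plus 3 SD, cut at about 18% in these data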;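 also: higher means more holoenzyme dissociation and a rise in polarization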
# Target sequence (P31323 whole entry, looked up, other chains not shown, the tested form may be a part): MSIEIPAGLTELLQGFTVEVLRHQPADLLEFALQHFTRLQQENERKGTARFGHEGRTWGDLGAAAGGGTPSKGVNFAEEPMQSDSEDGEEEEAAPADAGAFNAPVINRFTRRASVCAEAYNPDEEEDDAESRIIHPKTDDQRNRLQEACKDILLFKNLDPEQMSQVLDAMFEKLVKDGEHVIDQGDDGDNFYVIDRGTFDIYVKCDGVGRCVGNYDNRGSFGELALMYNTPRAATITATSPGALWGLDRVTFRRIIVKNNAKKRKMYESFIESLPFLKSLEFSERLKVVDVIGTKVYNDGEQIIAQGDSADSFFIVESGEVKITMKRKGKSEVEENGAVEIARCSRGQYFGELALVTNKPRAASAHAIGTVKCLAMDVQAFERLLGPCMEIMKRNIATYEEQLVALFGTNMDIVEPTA
# IMP-1 inh-1 = IMP-1 metallo-beta-lactamase inhibitors, primary screen, biochemical, epi-absorbance readout, Pseudomonas aeruginosa enzyme. purified IMP-1, nitrocefin hydrolysis, epi-absorbance fluorescence. 290,000 compounds, 0.45% hits. inhibition, % at 5.6 µM;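 active = inhibition above the mean plus 3 SD of all compounds in the same screening run, cut at about 4.5% in these data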;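 also: 0% = IMP-1 with DMSO and 100% = DMSO wells lacking enzyme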
#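 Material – recombinant IMP-1 enzyme, purified · Amount – IMP-1 0.2 nM before substrate addition · Medium – HEPES buffer pH 7.1 with ZnSO4 and Brij 35 · Timing – 25 °C, 15 min preincubation, 25 min reaction · Measured by – plate fluorescence quenching by hydrolysis product, ex 480/em 530 nm · Read-out – percent enzyme inhibition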
# bovine MsrA act = bovine MsrA enzyme activators, primary screen, biochemical, absorbance, HTS; purified bovine MsrA, absorbance read-out; activation, % at 10.6 µM; 360,000 compounds, 0.3% hits; Methionine sulfoxide reductase A (Bos taurus); in the data active = activation above about 7.5%;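 also: 0% = vehicle and 100% = reference activator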
# PKA-R1A act = activators of PKA-R1A holoenzyme, primary screen, biochemical, fluorescence polarization, Cy5-IP20, bovine R1A, mouse PKAc. 340,000 compounds, 0.083% hits. cAMP-dependent protein kinase type I-alpha regulatory subunit (Bos taurus) + …. AID 504707, 2011. PKA-R1A dissociation; scaled: DMSO 0%, 113 µM cGMP 100%. activation, % at 11.4 µM;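 active = percent activation above the mean of all tested compounds plus 3 SD, cut at about 19% in these data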;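 also: higher means more PKAc released from R1A so a rise in polarization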
# VIM-2 inhibitor = VIM-2 metallo-beta-lactamase inhibitors, primary screen, biochemical, epi-absorbance readout, Pseudomonas aeruginosa enzyme | purified VIM-2, nitrocefin hydrolysis, epi-absorbance fluorescence | inhibition, % at 5.6 µM | 290,000 compounds, 0.89% hits;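 active = inhibition above the mean of all tested compounds plus 3 SD, cutoff set per screening run, cut at about 7.5% in these data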;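 also: red hydrolysis product quenches plate fluorescence so inhibitors raise well fluorescence; 0% = enzyme with DMSO and 100% = DMSO without enzyme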
# IMP-1 inh-2 = IMP-1 metallo-beta-lactamase inhibitors, confirmation, selectivity assay for selective VIM-2 inhibitor project, biochemical, epi-absorbance readout, triplicate. inhibition, % at 5.6 µM. 1,300 tested, under 10 active. AID 1856, 2009. shares compounds with VIM-2 inhibitor. purified IMP-1, nitrocefin hydrolysis, epi-absorbance fluorescence; call rule not given here;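 also: 0% = enzyme with vehicle and 100% = vehicle without enzyme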
# VIM-2 FRET inh = VIM-2 inhibitors in FRET format, confirmation, artefact control for selective VIM-2 inhibitor project, biochemical, epi-absorbance artifact exclusion | purified VIM-2, CCF2 FRET substrate hydrolysis | inhibition, % at 5.6 µM | shares compounds with VIM-2 inhibitor | 1,300 compounds, 23% hits | AID 1857, 2009;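 active = inhibition above the mean of all tested compounds plus 3 SD, cut at about 19% in these data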;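 also: 0% = VIM-2 plus DMSO and 100% = no enzyme wells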
# TEM-1 counter = TEM-1 serine beta-lactamase inhibitors, counter-screen for VIM-2 inhibitor project, biochemical, epi-absorbance, HTS. shares compounds with VIM-2 inhibitor. Purified TEM-1, nitrocefin hydrolysis, epi-absorbance fluorescence. inhibition, % at 5.6 µM. 1,300 compounds, 3% hits. AID 1866, 2009;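 active = inhibition above that campaign's mean inhibition plus 3 SD, cut at about 0.46% in these data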;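 also: 0% = TEM-1 with DMSO and 100% = TEM-1 with 100 µM potassium clavulanate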
# Target sequence (P62593 whole entry, looked up): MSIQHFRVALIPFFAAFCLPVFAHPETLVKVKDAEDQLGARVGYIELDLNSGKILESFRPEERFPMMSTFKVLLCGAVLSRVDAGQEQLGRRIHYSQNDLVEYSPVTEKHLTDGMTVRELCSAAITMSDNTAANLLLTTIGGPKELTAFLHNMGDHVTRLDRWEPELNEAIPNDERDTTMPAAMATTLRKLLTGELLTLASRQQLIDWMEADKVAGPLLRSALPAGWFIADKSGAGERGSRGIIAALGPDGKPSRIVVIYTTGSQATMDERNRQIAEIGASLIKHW
# VIM-2 confirm 2 = VIM-2 metallo-beta-lactamase inhibitors, confirmation, biochemical, epi-absorbance, hits shared with IMP-1 screen | shares compounds with VIM-2 inhibitor | purified VIM-2, nitrocefin hydrolysis | inhibition, % at 5.6 µM | 1,300 compounds, 96% hits | AID 2187, 2009;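 active = inhibition of the VIM-2 beta-lactamase enzyme above about 11% from the earlier first-round screen, limit read from the data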;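 also: 0% = VIM-2 with DMSO and 100% = buffer wells without enzyme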
# * hit, by the source's call; . = no result given.
SMILES,MsrA inh,PKA-R2B act,IMP-1 inh-1,bovine MsrA act,PKA-R1A act,VIM-2 inhibitor,IMP-1 inh-2,VIM-2 FRET inh,TEM-1 counter,VIM-2 confirm 2
CC1(C)O[C@@H]2[C@H](O1)[C@@H](O)C[C@H]2n1cnc2c(Cl)ncnc21,0.3,.,.,.,.,.,.,.,.,.
CCc1cc(=O)oc2cc(C)cc(OC(C)C(=O)NCCCn3ccnc3)c12 (stereo unspecified),-0.3,1.7,-3.2,-3.2,-13.2,36.5*,-3.3,-8.9,-4.0,49.2*
COc1ccc(-c2cc(C(F)(F)F)nc(SCCC(=O)N3CCN4CCCC4C3)n2)cc1 (stereo unspecified),1.4,4.1,3.0,-13.8,7.4,13.1*,-3.2,5.8,-7.0,29.2*
CSC1=N/C(=C/c2ccc(-n3cncn3)cc2)C(=O)N1,1.4,-5.0,0.8,-4.2,6.2,14.1*,-2.9,-2.0,-9.0,54.9*
Cc1cc(=O)oc2c3c(cc(OCC(=O)N4CCC[C@H]4C(=O)O)c12)OC(C)(C)CC3,2.8,-3.2,-2.1,-4.6,-2.5,25.5*,-2.9,46.3*,-3.3,29.3*
C=CCN1C=C(C(=O)OCC)C(=O)CC1,0.1,.,.,.,.,.,.,.,.,.
O=C(COc1cc2oc(=O)c3c(c2cc1Cl)CCC3)NCCCN1CCCC1=O,2.1,-3.5,-2.8,-3.4,0.8,17.6*,-2.1,-0.4,-6.0,32.0*
COc1ccccc1NS(=O)(=O)c1ccc(C(=O)Nc2ncccc2O)cc1,.,-12.0,.,-2.2,-6.7,.,.,.,.,.
COC(=O)CSc1nc2ccccc2c(=O)n1C,-0.4,-3.1,-2.8,-8.8,-8.1,-2.4,.,.,.,.
Cc1cccc(-c2cc3nc(C)c(C)c(NCCCn4ccnc4)n3n2)c1,-0.7,-2.3,-1.2,-9.3,-5.5,34.9*,-3.4,-27.5,-7.4,49.2*
O=C(NCc1nnc2c3ccccc3c(-c3ccccc3)nn12)c1ccccc1Cl,0.4,0.9,0.2,-6.5,-4.3,16.9*,-2.5,-4.5,-4.4,27.3*
COCCn1c(-c2ccc(Br)cc2)csc1=Nc1cccnc1,2.4,-15.2,-1.6,-8.1,-0.6,-0.5,.,.,.,.
Cc1ccc(-c2nn3cnnc3c3ccccc23)cc1,0.3,5.2,-1.4,-3.0,6.0,17.2*,-3.1,2.4,-5.5,27.4*
C=C[C@H]1CN2CC[C@H]1C[C@H]2[C@H](O)c1ccnc2ccc(OC)cc12,0.6,-1.1,.,-0.9,-5.8,.,.,.,.,.
Cc1cc(NCCOCCO)n2c(nc3ccccc32)c1C#N,1.0,-3.7,-2.8,-0.1,-1.6,33.0*,-3.5,-9.0,-4.1,49.5*
CCOC(=O)c1c(C)c(C(=O)NCc2ccc3c(c2)OCO3)c(C)n1CC,1.2,2.7,-2.8,-1.7,8.4,-0.8,.,.,.,.
O=C(N[C@H](C(=O)N1CCC[C@H]1C(=O)NC1CCCC1)C1CCCCC1)c1nccs1,2.7,.,.,.,.,.,.,.,.,.
COC(=O)c1ccccc1Nc1cc(C)nc2nc(C)nn12,0.7,4.4,-0.6,-7.1,-0.1,13.0*,-3.3,2.2,-5.4,29.3*
CCOC(=O)C1(N(CC)CC)Sc2cc(C)ccc2NC1=O (stereo unspecified),0.9,-6.3,-4.0,1.1,-8.8,-2.5,.,.,.,.
O=C(COc1ccc2c3c(c(=O)oc2c1)CCC3)NCCN1CCOCC1,0.9,0.6,-0.9,-5.0,-7.6,18.8*,-2.8,-16.4,-5.2,25.0*
Oc1ccc(CCNc2c3ccccc3nc3ccccc23)cc1O,-0.9,1.4,-4.6,-0.3,1.2,17.1*,-4.2,-0.2,-5.6,21.3*
CCCN1C(=O)CC(=O)N=C1SCC(=O)Nc1ccccc1F,-0.6,-13.9,.,-1.7,-9.1,.,.,.,.,.
C/C(=N\NC(N)=O)c1ccc(-n2ccnc2)cc1,1.8,-9.9,-0.9,-2.7,1.3,2.1,.,.,.,.
COC(=O)c1ccc2nc(-c3ccco3)c(Cc3ccc(OC)cc3C)n2c1,1.0,.,.,-8.6,.,.,.,.,.,.
COC(=O)c1ccc(CSc2ccc3nnc(-c4ccccn4)n3n2)o1,0.9,14.4,-3.8,-2.0,5.5,21.3*,-3.9,2.8,-5.5,38.1*
SMILES,MsrA inh,PKA-R2B act,IMP-1 inh-1,bovine MsrA act,PKA-R1A act,VIM-2 inhibitor,IMP-1 inh-2,VIM-2 FRET inh,TEM-1 counter,VIM-2 confirm 2
COc1cccc(NC(=O)COC(=O)Cn2c(C)csc2=O)c1,0.5,-14.2,.,-2.5,-2.5,.,.,.,.,.
COc1cccc(Cn2c3ccc(NC(=O)Cc4ccccc4C)cc3c(=O)n2C)c1,1.7,.,.,0.3,.,.,.,.,.,.
Cc1c(CC(=O)O)c(=O)oc2c(C)c3occ(-c4ccccc4)c3cc12,0.1,-9.1,1.3,-1.8,-1.2,15.1*,0.7,1.8,-10.3,20.8*
O=S1(=O)N=C(N(CCO)/N=C/c2ccc(Cl)cc2)c2ccccc21,0.4,-2.7,-0.7,-0.3,6.8,1.3,.,.,.,.
O=C(N[C@H](Cc1ccccc1)C(=O)NCc1ccc(OC(F)(F)F)cc1)[C@H]1O[C@@H](n2ccc(=O)[nH]c2=O)[C@H](O)[C@@H]1O,3.7,.,.,.,.,.,.,.,.,.
O=C(O)C/C(=C\c1cc(Cl)c2c(c1)OCO2)c1nc2ccccc2s1,2.9,-6.7,1.3,-2.4,-1.5,14.1*,0.1,39.8*,-4.9,23.1*
c1ccc(-c2nc(-c3ccccn3)nc(-c3ccccn3)n2)nc1,-0.6,-4.0,-1.0,-3.4,-18.4,21.3*,-2.7,-24.1,-5.6,44.5*
O=C(COc1ccc2c(c1)oc(=O)c1ccccc12)NCCN1CCOCC1,0.5,-0.7,1.9,0.8,4.8,19.3*,-3.0,1.2,-6.2,27.1*
